For series [1], the system named is Rattus norvegicus. The series is described as follows: Anti-inflammatory activity in Sprague-Dawley rat assessed as inhibition of carrageenan-induced paw edema at 10 mg/kg, po administered 30 mins prior to carrageenan challenge measured after 1 hr relative to control. The class given is functional. In short, it runs like this: (§1)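 Male rats given test agent or diclofenac orally at 10 mg/kg, suspended in 0.5% Na CMC, 30 min before 0.1 mL of 1% (w/v) carrageenan injected into right hind paw. Vehicle control received 0.5% sodium CMC. Paw thickness measured at 1, 3 and 5 h. % inhibition calculated from paw oedema of treated versus control group. Table gives n = 5.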

Series [2] has as its system Rattus norvegicus. The series is described as follows: Anti-inflammatory activity in Sprague-Dawley rat assessed as inhibition of carrageenan-induced paw edema at 10 mg/kg, po administered 30 mins prior to carrageenan challenge measured after 3 hrs relative to control. Format: functional. In short, it runs like this: as §1
Series [3] relates to Rattus norvegicus. Put plainly: Anti-inflammatory activity in Sprague-Dawley rat assessed as inhibition of carrageenan-induced paw edema at 10 mg/kg, po administered 30 mins prior to carrageenan challenge measured after 5 hrs relative to control. Format: functional. An outline of the steps: as §1
Series [4] concerns RAW264.7. The series is described as follows: Anti-inflammatory activity in mouse RAW264.7 cells assessed as inhibition of LPS-induced TNFalpha release at 10 uM preincubated for 1 hr followed by LPS stimulation measured after 24 hrs by ELISA relative to control. The class given is functional. In short, it runs like this: (§2)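 RAW264.7 cells (DMEM, 10% FBS, 37 °C, 5% CO2) plated at 7 × 10^4 cells/well and grown 24 h, then serum-starved 2.5 h. Exposed to 10 µM compound for 1 h, then LPS 1 µg/mL for 24 h. TNF-α or IL-6 in the medium quantified by mouse ELISA. Cytokine amount normalized to protein of viable cell pellets. Expressed as % inhibition.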

The subject of series [5] is RAW264.7. Put plainly: Anti-inflammatory activity in mouse RAW264.7 cells assessed as inhibition of LPS-induced IL-6 release at 10 uM preincubated for 1 hr followed by LPS stimulation measured after 24 hrs by ELISA relative to control. Format: functional. In short, it runs like this:
as §2

The target in series [6] is Transcription factor p65 (Mus musculus) (UniProt Q04207). Put plainly: Inhibition of LPS-induced NFkB activation in mouse RAW264.7 cells assessed as reduction in nuclear translocation of p65 at 20 uM preincubated for 1 hr followed by LPS stimulation measured after 3 hrs by Western blot method. The class given is cell-based.
Chain of Transcription factor p65 (Mus musculus) (Q04207 whole entry): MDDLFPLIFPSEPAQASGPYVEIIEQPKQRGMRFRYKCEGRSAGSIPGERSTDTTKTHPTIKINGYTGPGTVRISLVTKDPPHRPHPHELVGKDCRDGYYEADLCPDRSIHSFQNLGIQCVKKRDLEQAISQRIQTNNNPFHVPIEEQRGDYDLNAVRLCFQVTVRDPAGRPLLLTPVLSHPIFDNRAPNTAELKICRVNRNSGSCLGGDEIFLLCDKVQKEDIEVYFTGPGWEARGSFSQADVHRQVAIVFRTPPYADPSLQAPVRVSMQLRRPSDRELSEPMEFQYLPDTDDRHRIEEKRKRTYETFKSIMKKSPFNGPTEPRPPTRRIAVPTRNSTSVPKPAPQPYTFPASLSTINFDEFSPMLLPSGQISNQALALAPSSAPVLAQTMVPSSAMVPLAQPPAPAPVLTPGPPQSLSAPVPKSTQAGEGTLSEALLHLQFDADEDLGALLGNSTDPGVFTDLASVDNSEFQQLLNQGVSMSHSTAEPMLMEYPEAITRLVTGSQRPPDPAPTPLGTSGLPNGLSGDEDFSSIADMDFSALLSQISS
In series [7] the test system is RAW264.7. The series is described as follows: Anti-inflammatory activity in mouse RAW264.7 cells assessed as inhibition of LPS-induced TNFalpha release preincubated for 1 hr followed by LPS stimulation measured after 24 hrs by ELISA. The class given is functional, cell-based. An outline of the steps:
(§3)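 Serum-starved (2.5 h) RAW264.7 cells were pretreated 1 h with a range of compound concentrations, then given LPS 1 µg/mL for 24 h. TNF-α or IL-6 in the medium was quantified by mouse ELISA and normalized to protein of viable cell pellets.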

The test system of series [8] is RAW264.7. Put plainly: Anti-inflammatory activity in mouse RAW264.7 cells assessed as inhibition of LPS-induced IL-6 release preincubated for 1 hr followed by LPS stimulation measured after 24 hrs by ELISA. Format: functional, cell-based. In short, it runs like this: as §3
Series [9] concerns RAW264.7. Put plainly: Cytotoxicity against mouse RAW264.7 cells assessed reduction in cell viability at 10 to 40 uM by MTT assay. The class given is cell-based. The settings on record: raw264.7, 40 µM.
In series [10] the test system is RAW264.7. Put plainly: Anti-inflammatory activity in mouse RAW264.7 cells assessed as inhibition of LPS-induced nitric oxide production preincubated for 1 hr followed by LPS stimulation measured after 24 hrs by Griess assay. Format: functional, cell-based. In short, it runs like this: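 Griess nitrite assay. RAW264.7 cells pretreated 1 h with compound, then LPS 1 µg/mL for 24 h. Supernatant mixed 1:1 with Griess reagent, OD read at 540 nm against a NaNO2 standard curve. At least three independent experiments, each in duplicate.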

Series [11] relates to RAW264.7. Put plainly: Anti-inflammatory activity in mouse RAW264.7 cells assessed as inhibition of LPS-induced iNOS protein expression preincubated for 1 hr followed by LPS stimulation measured after 24 hrs by Western blot method. Format: functional, cell-based. An outline of the steps:
(§4)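 Cells grown 24 h, serum-starved 2.5 h, pretreated 1 h with compound, then LPS 1 µg/mL for 24 h. Lysed in RIPA on ice, run on 10% SDS-PAGE, transferred to PVDF. Probed overnight at 4 °C with primary antibody for iNOS (130 kDa) or COX-2 (72 kDa), then HRP secondary. β-actin as loading control. At least three independent experiments.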

The test system of series [12] is RAW264.7. Put plainly: Anti-inflammatory activity in mouse RAW264.7 cells assessed as inhibition of LPS-induced COX2 protein expression preincubated for 1 hr followed by LPS stimulation measured after 24 hrs by Western blot method. The class given is functional, cell-based. In short, it runs like this: as §4
Series [13] has as its system Rattus norvegicus. Put plainly: Anti-inflammatory activity in po dosed adjuvant-induced Sprague-Dawley rat arthritis model assessed as reduction in bone destruction administered once daily from day 14 to 28 post-immunization measured by H and E staining based histopathological analysis. The class given is functional, organism-based. An outline of the steps:
(§5)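 Male SD rats (180–200 g), 8 per group. Arthritis induced by one intradermal injection of 0.1 mL CFA (heat-killed M. butyricum in paraffin oil, 10 mg/mL) into the right hind paw. Test agent at 45 or 90 mg/kg, aspirin 50 mg/kg, in 0.5% CMC-Na, given intragastrically once daily on days 14–28. Right ankle joints taken at day 28, fixed, EDTA-decalcified, cut at 5 µm and H&E stained.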

Series [14] deals with Rattus norvegicus. Put plainly: Anti-inflammatory activity in po dosed adjuvant-induced Sprague-Dawley rat arthritis model assessed as reduction in synovial hyperplasia administered once daily from day 14 to 28 post-immunization measured by H and E staining based histopathological analysis. Format: functional, organism-based. An outline of the steps: as §5
Series [15] relates to Rattus norvegicus. The series is described as follows: Anti-inflammatory activity in po dosed adjuvant-induced Sprague-Dawley rat arthritis model assessed as reduction in inflammatory cell infilteration administered once daily from day 14 to 28 post-immunization measured by H and E staining based histopathological analysis. Format: functional, organism-based. An outline of the steps: as §5

For series [16], the target named is Mitogen-activated protein kinase kinase kinase 7 (Mus musculus) (UniProt Q62073). The series is described as follows: Inhibition of LPS-induced TAK1 phosphorylation in mouse RAW264.7 cells preincubated for 1 hr followed by LPS stimulation measured after 30 min by Western blot method.
Chain of Mitogen-activated protein kinase kinase kinase 7 (Mus musculus) (Q62073 whole entry, looked up): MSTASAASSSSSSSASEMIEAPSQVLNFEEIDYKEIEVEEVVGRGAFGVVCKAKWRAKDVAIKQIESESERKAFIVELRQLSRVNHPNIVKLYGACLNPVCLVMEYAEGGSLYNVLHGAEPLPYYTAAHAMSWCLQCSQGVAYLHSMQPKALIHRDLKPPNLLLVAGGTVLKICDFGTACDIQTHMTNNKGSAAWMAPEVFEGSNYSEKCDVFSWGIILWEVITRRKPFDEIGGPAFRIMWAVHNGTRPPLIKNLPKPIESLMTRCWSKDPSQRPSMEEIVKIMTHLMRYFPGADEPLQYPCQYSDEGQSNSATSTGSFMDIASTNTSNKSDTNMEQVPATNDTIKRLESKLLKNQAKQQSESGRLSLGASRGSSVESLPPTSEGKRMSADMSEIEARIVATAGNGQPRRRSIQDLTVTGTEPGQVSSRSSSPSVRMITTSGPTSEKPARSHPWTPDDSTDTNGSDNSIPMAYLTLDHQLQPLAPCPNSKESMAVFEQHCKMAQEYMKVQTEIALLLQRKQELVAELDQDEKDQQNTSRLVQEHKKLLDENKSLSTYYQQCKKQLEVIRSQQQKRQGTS
Series [17] shares this target. Put plainly: Inhibition of TAK1 in mouse RAW264.7 cells assessed as reduction in LPS-induced MAPK p38 phosphorylation preincubated for 1 hr followed by LPS stimulation measured after 30 mins by Western blot method.
Series [18] shares this target. Put plainly: Inhibition of TAK1 in mouse RAW264.7 cells assessed as inhibition of LPS-induced NFkB activation by measuring reduction in nuclear translocation of p65 at 2.5 to 10 uM preincubated for 1 hr followed by LPS stimulation measured after 3 hrs by Western blot method.
For series [19] the target is unchanged. The series is described as follows: Inhibition of TAK1 in mouse RAW264.7 cells assessed as inhibition of LPS-induced NFkB activation by measuring reduction in nuclear translocation of p65 at 2.5 to 10 uM preincubated for 1 hr followed by LPS stimulation measured after 3 hrs by DAPI staining based immunofluorescence assay.

Activity calls are given as the source filed them. The rule behind the calls is not given here.

For the compound `O=C(O)Cc1ccccc1Nc1c(Cl)cccc1Cl` [DICLOFENAC], the inhibition in vivo at 10 mg/kg in the series with Rattus norvegicus [1] came to 41%; in the series with Rattus norvegicus [2], 77%; in the series with Rattus norvegicus [3], 48%.
For `C=CCN(CC=C)CC(=O)N1N=C(c2cc3ccccc3oc2=O)CC1c1ccccc1C(F)(F)F` (stereo not drawn), the inhibition result in the series with RAW264.7 [4] and in the series on RAW264.7 [5] was “Active” throughout. Besides, the figures for the inhibition in vivo at 10 mg/kg with Rattus norvegicus [1], in the series with Rattus norvegicus [2] and in the series with Rattus norvegicus [3] were 28%, 49% and 45%, respectively.
`Cc1ccc(S(=O)(=O)/C=C/C#N)cc1`: the inhibition result in series [6] is “Active”.
Take `COc1ccc(-c2coc3cc(OCC(=O)N4N=C(c5cc6ccccc6oc5=O)CC4c4ccc(C(F)(F)F)cc4)ccc3c2=O)cc1` (stereo not drawn): the inhibition at 10 µM in the series on RAW264.7 [4] was found to be 40.4%; in the series on RAW264.7 [5], 41.2%. The IC50 in the series with RAW264.7 [7] came out at 16.8 µM; in the series with RAW264.7 [8], 14.2 µM. In addition, the Activity result in the series with RAW264.7 [9] is “Non-Toxic”; with RAW264.7 [10] it was “Dose-dependent effect”; in the series on RAW264.7 [11] it was “Dose-dependent effect”; in the series on RAW264.7 [12], “Dose-dependent effect”; in the series with Rattus norvegicus [13] it was “Dose-dependent effect”; in the series with Rattus norvegicus [14] it was “Dose-dependent effect”. The Activity entry in the series with Rattus norvegicus [15] was “Dose-dependent effect”. Also, the inhibition in vivo at 10 mg/kg in the series with Rattus norvegicus [1] is 49%; in the series with Rattus norvegicus [2], 60%; in the series on Rattus norvegicus [3] it was 59%. Moreover, the inhibition entry in [16] and in series [17] was “Dose-dependent effect” in each case. Moreover, the inhibition entry in series [18] and in series [19] was “Active” in each case.
With `Cc1ccc(-c2cc(C(F)(F)F)nn2-c2ccc(S(N)(=O)=O)cc2)cc1` [CELECOXIB], the inhibition in vivo at 10 mg/kg with Rattus norvegicus [1] came to 55%; in the series on Rattus norvegicus [2], 59%; in the series on Rattus norvegicus [3], 61%.
In the same order, the values of `CC(C)NCC(=O)N1N=C(c2cc3ccccc3oc2=O)CC1c1ccccc1C(F)(F)F` (stereo not drawn) are 17%, 20% and 13%.
For `O=C(CN1CCCCC1)N1N=C(c2cc3ccccc3oc2=O)CC1c1ccc(C(F)(F)F)cc1` (stereo not drawn), the inhibition result with RAW264.7 [4] and in the series on RAW264.7 [5] was “Active” throughout. Moreover, the inhibition in vivo at 10 mg/kg amounted to 32% in the series with Rattus norvegicus [1], 41% with Rattus norvegicus [2] and 36% in the series on Rattus norvegicus [3].

For the origin of these results see ChEMBL document CHEMBL4190236, “New arylpyrazoline-coumarins: Synthesis and anti-inflammatory activity” (Eur J Med Chem, 2017).
